This is an account of results in ChEMBL document CHEMBL3227967, “Quantitative structure-activity relationships in 1-aryl-2-(alkylamino)ethanol antimalarials” (J Med Chem, 1979).

One data set concerns Plasmodium berghei. Nature of the data set: Antimalarial activity against Plasmodium berghei. Format: functional.
Conditions: not given
Consider `CC(C)(C)c1cc(C(O)CC2CCCCN2)c2ccccc2n1` (configuration not stated), for which the “log(1/C)” value came out at 2.08.
The same measure, in the same setting: the same measure for `CC(C)(C)c1cc(C(O)CC2CCCCN2)c2cc(Cl)ccc2n1` (configuration not stated): 2.48.
For `CCCCCCCN(CCCCCCC)CC(O)c1cc2ccncc2c2cc(Br)ccc12` (configuration not stated), the “log(1/C)” value is recorded as 2.12.

Test system in another data set: not listed separately
Nature of the data set: Lipophilicity, log P of the compound in 0.1 N HCl solution. It is filed as physicochemical. As to conditions: 0.1 N HCl solution; read-out: logP. Put shortly: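 Partition coefficients of the hydrochloride salts were measured from 0.1 N HCl solution unless a footnote says otherwise. Some entries were not measured. They were calculated by adding the Δlog P of the corresponding phenanthrene analogues to the measured log P of a reference hydrochloride.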
As to `CC(C)(C)c1cc(C(O)CC2CCCCN2)c2ccccc2n1` (configuration not stated), the logP was found to be 2.03.
Regarding `CC(C)(C)c1cc(C(O)CC2CCCCN2)c2cc(Cl)ccc2n1` (configuration not stated), the lipophilicity (logP) worked out at 2.74.
On the same count and under the same terms, the same measure for `CCN(CC)CC(O)c1cc(-c2ccccc2)nc(-c2ccccc2)c1` (configuration not stated): 2.54; for `CCN(CC)CC(O)c1cc(-c2ccccc2)nc2ccccc12` (configuration not stated): 0.94.
Same read-out and setting: the same measure for `O=C(O)c1ccc2cc(C(O)CC3CCCCN3)c3ccc(C(F)(F)F)cc3c2c1` (configuration not stated): 2.14; for `CCCCCCCN(CCCCCCC)CC(O)c1cc2ccncc2c2cc(Br)ccc12` (configuration not stated): 4.89.
Take `CCCCN(CCCC)CC(O)c1cnc2c(-c3ccccc3)cccc2c1Cl` (configuration not stated): the logP worked out at 3.71.
The same measure, in the same setting: the same measure for `CCCCN(CCCC)CC(O)c1cc(Cl)cc2cccnc12` (configuration not stated): 1.75; for `CC(=O)N1CCCCC1CC(O)c1cc(C23CC4CC(CC(C4)C2)C3)nc2c(Cl)cc(Cl)cc12` (configuration not stated): 4.29; for `CCCN(CCC)CC(O)c1cc2ccccc2c2ccccc12` (configuration not stated): 2.12.
The same measure, in the same setting: the figure for `N#CCCN(CC(O)c1cc2ccccc2c2ccccc12)C1CCCCC1` (configuration not stated) is 2.27; for `N#CCCN(CCC#N)CC(O)c1cc2ccccc2c2ccccc12` (configuration not stated) it is 0.37; for `CCCNCC(O)c1cc(-c2ccccc2)nc2ccccc12` (configuration not stated) it is 1.43.
Still for that read-out and setting: the same measure for `CCCCN(CCCC)CC(O)c1cc(OC)c2cc(Cl)cc(Cl)c2n1` (configuration not stated): 2.44.
With `O=C(O)CCNCC(O)c1cc2ccccc2c2ccccc12` (configuration not stated), the log partition coefficient (logP) is 0.6.
For `OC(CC1CCCCN1)C1CC=Nc2c1cccc2C(F)(F)F` (configuration not stated), the logP came out at 1.12.
In the case of `CCCCCCCN(CCCCCCC)CC(O)c1cc2ccc(Cl)cc2c2cccnc12` (configuration not stated), the logP was 4.74.
Turning to `CCC1C[N+]2(CC(O)c3ccnc4ccc(OC)cc34)CCC1CC2` (configuration not stated), the logP was determined as 2.31.
Consider `CCCCN(CCCC)CC(O)c1cc(OC)c2cc(OC)c(Cl)cc2n1` (configuration not stated), for which the log partition coefficient (logP) was 1.71.
Consider `CCNCC(O)c1cc(-c2ccccc2)nc(-c2ccccc2)c1` (configuration not stated), for which the lipophilicity (logP) worked out at 2.59.
With `CCCCN(CCCC)CC(O)c1ccc2cc(OC)c(Cl)cc2n1` (configuration not stated), the log partition coefficient (logP) stood at 1.73.
Turning to `CCCN(CCC)CC(O)c1cc(-c2ccccc2)nc(-c2ccccc2)c1` (configuration not stated), the logP stood at 3.29.
With `CCCCN(CCCC)CC(O)c1cc(-c2ccc(Cl)cc2)c2cc(Cl)cc(Cl)c2n1` (configuration not stated), the log partition coefficient (logP) is 5.13.
In the case of `CCCCN(CCCC)CC(O)c1c(Br)c(-c2ccccc2)nc2ccccc12` (configuration not stated), the lipophilicity (logP) was 3.86.
As for `CCCCCCCN(CCCCCCC)CC(O)c1cc2ccccc2c2cnccc12` (configuration not stated), the logP was 4.03.
In the case of `CCCCCCN(CCCCCC)CC(O)c1cc(Cl)c2nc(-c3ccccc3)ccc2c1` (configuration not stated), the logP is 5.65.
Take `Cc1ccc(Oc2cc(C(O)CC3CCCCN3)c3ccccc3n2)cc1` (configuration not stated): the logP amounted to 2.69.
Consider `OC(CN1CCCCCC1)c1ccc2c(Cl)cc(-c3ccccc3)nc2c1` (configuration not stated), for which the logP came out at 3.62.
The same measure, in the same setting: the figure for `CCCCN(CCCC)CC(O)c1cc(-c2ccccc2)nc2ccccc12` (configuration not stated) is 2.57; for `CCCCCN(CCCCC)CC(O)c1cc2ccccc2c2ccccc12` (configuration not stated) it is 4.01.
Turning to `CCCCCCCN(CCCCCCC)CC(O)c1cc(-c2ccccc2)nc(-c2ccccc2)c1` (configuration not stated), the logP came out at 7.11.
With `CCCCN(CCCC)CC(O)c1cc(-c2ccccc2C(F)(F)F)nc(C(F)(F)F)c1` (configuration not stated), the log partition coefficient (logP) turned out to be 3.97.
For the molecule `OC(CC1CCCCN1)c1ccnc2ccccc12` (configuration not stated), the log partition coefficient (logP) was 0.05.
Regarding `CCCCCCN(CCCCCC)CC(O)c1cc2ccccc2c2ccccc12` (configuration not stated), the log partition coefficient (logP) turned out to be 4.94.

One may read the logP as the decadic logarithm of the partition coefficient of the neutral form, usually between octanol and water.
